# CHOP UPR activ: activators of apoptotic arm of unfolded protein response (CHOP); activation, % at 10 µM; 0.34% of 330,000 active; CHO-CHOP luciferase reporter, UPR activation, luminescence; percent of tunicamycin response over DMSO baseline;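 active = at 10 µM dose, activation of 40% or more, normalized to positive control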
#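 Assay system: CHO cells with stable CHOP pathway luciferase reporter; Buffer or medium: F12 plus 10% serum; Times: 16-18 h cell attachment, then 6 h compound exposure, 37 °C; Signal: luciferase luminescence; Read-out basis: percent activation relative to tunicamycin control; Control set: tunicamycin high control, DMSO low control.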
# FXN GAA850 act: activators of GAA850 frataxin (FXN) promoter. HEK293 lucGAA850 FXN promoter luciferase reporter, 24 h; percent of 10 µM SAHA response. activation, % at 6 µM. 0.56% of 360,000 active. AID 540364;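 active = activation above the average of all compounds screened plus 3 SD, cutoff fixed separately per campaign, cut at about 7.5% in these data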
# CHOP inhibitor: CHOP inhibition in unfolded protein response; CHO-K1 CHOP-promoter luciferase, tunicamycin-induced, 15-18 h; inhibition, % at 10 µM; 3.8% of 220,000 active;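 active = compounds that reduced the stress-induced luciferase reporter signal by more than about 70% of percent inhibition, limit read from the data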
# UPR XBP1 act: adaptive UPR (XBP1) activation; AID 463104; CHO-XBP1 luciferase reporter, IRE1-XBP1 UPR activation, luminescence; percent of tunicamycin response, DMSO as zero; activation, % at 20 µM; 0.33% of 330,000 active;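 active = versus positive control, 20 µM dose yields 30% or more activation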
#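 Material – CHO cell line with stable XBP1 luciferase reporter · Buffer or medium – F12 plus 10% FBS · Compound – single point, 20 µM final compound, 1% DMSO · Schedule – 16-18 h cell attachment at 37 °C, then 6 h compound exposure · Signal – Steady-Glo luminescence read · Benchmarks – high control tunicamycin 10 µg/mL final, low control DMSO vehicle only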
# CHOP confirm: confirmation of CHOP induction inhibitors. shares compounds with CHOP inhibitor. CHO-CHOP promoter luciferase reporter, tunicamycin-induced, luminescence. inhibition, % at 10 µM. 45% of 2,100 active. AID 504437;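 active = mean of three repeat readings of reporter signal inhibition above a set limit, cut at about 70% in these data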
# Hits are given with their value; – = inactive; · = no result shown. Many of the other results were omitted from the sample, so hits are more common in it than they were.
SMILES,CHOP UPR activ,FXN GAA850 act,CHOP inhibitor,UPR XBP1 act,CHOP confirm
Cc1ccccc1CCN(C(=O)Cn1nnc2ccccc21)C(C(=O)NC(C)(C)C)c1ccsc1 (configuration not stated),–,–,98.3,–,–
N#Cc1c(N)nc(SCC(=O)C23CC4CC(CC(C4)C2)C3)c(C#N)c1-c1ccc(Cl)cc1,–,–,101,–,83
CC(C)(C)C(=O)NC(NC(=S)Nc1sc2c(c1C#N)CCCC2)C(Cl)(Cl)Cl (configuration not stated),–,–,97.1,–,74.4
CC1=C(C)/C(=N\OS(=O)(=O)c2ccccc2)C=CC1=O,–,–,·,–,124
COc1ccc(C(=O)CSc2nc3ccccc3n2CC(=O)c2ccccc2)cc1,–,–,–,–,·
O=C(CSc1nc(-c2ccc(F)cc2)nc2c1Cc1ccccc1O2)Nc1ccc(C(=O)O)cc1,·,–,–,·,·
Cc1cc(Cl)n2c(nc3ccccc32)c1C#N,·,–,108,·,133
COc1cc(CN2C[C@@H](CO)O[C@@H](n3cnc4c(NC(C)C)ncnc43)C2)cc(OC)c1OC,·,–,·,·,·
CN1CCN(CC(=O)Nc2ccc(Oc3ccccc3)cc2)CC1,–,–,–,–,·
CCCCOc1ccc(/C=C/C(=O)Nc2ccc(C(N)=O)cc2)cc1,–,–,–,–,·
FC(F)(F)c1nc2nc(Cl)c(Cl)nc2[nH]1,·,–,·,·,·
CCOC(=O)Cc1ccc(NS(=O)(=O)c2ccc(SC)cc2)cc1,–,–,–,–,·
Cc1ccc(NC(=O)C2(C)CCN2C(=O)CCC2CCCC2)cc1C (configuration not stated),·,–,·,·,·
Cn1c(=O)n(Cc2ccc(F)cc2)c(=O)c2c1nc1n2CCCN1C1CCCCC1,–,–,103,–,–
Cc1ccc(NC(=O)Cn2nnc(C(=O)Nc3ccc(C)c(C)c3)c2N)cc1,–,–,97,–,–
CCOc1ccc(-c2nc(CSCC(=O)NCc3ccco3)c(C)o2)cc1,–,–,106,–,118
O=c1[nH]c(/C(Cl)=C/c2cc(Cl)ccc2O)nc2cc(Cl)ccc12,–,–,99.6,–,–
COc1cccc(-n2nc(C#N)c(Cl)cc2=O)c1,–,–,106.7,–,–
Cc1cc(C)c(COCc2cc(/C=N/O)c(C)cc2C)cc1/C=N/O,–,–,108,–,–
COc1ccc(C2=NN(c3ccccc3)C(c3cn(CCC(=O)O)nc3-c3ccccc3)C2)cc1 (configuration not stated),–,–,96,–,–
CCOC(=O)C1(C)CCN1C(=O)c1ccc2c(c1)CCO2 (configuration not stated),·,–,·,·,·
Cc1csc(NC(=O)CSc2nnc3c4ccccc4nc(C(C)(C)C)n23)n1,–,–,105,–,125
CC(C)(C)c1ccc(C2CC2C(=O)N/N=C\c2ccc[nH]2)cc1 (configuration not stated),–,–,104.8,–,94.9
CC(=O)c1cccc(NC(=O)C2Cc3c(-c4ccco4)ccnc3O2)c1 (configuration not stated),·,–,·,·,·
COc1cccc(C(O)c2ncc(-c3ccc(C(F)(F)F)cc3)[nH]2)c1 (configuration not stated),·,–,·,·,·
SMILES,CHOP UPR activ,FXN GAA850 act,CHOP inhibitor,UPR XBP1 act,CHOP confirm
Nc1ccc(SC(F)(F)F)cc1C(=O)c1ccccc1,–,–,103.5,–,110.9
CC(=O)Nc1ccc(NC(=O)c2nc(S(=O)(=O)Cc3cccc(C)c3)ncc2Cl)cc1,–,–,·,–,·
COc1ccc(C(=O)Nc2cc(OC)c(NC(=O)Nc3ccccc3)cc2OC)cc1,·,–,·,·,·
O=S1(=O)C=C(Sc2nc3cc(Cl)ccc3o2)c2ccccc21,–,–,·,–,138.3
[O-][n+]1cc(Cl)cc(Cl)c1,·,–,·,·,·
Cc1ccc(C(=O)NCCNc2nc3cc(C)c(C)cc3cc2C)cc1,–,–,–,–,·
Cc1cccc(NCc2ccccc2OCc2ccccc2F)c1,–,–,–,–,·
CC1(C(=O)Nc2cnc3ccccc3c2)CCN1Cc1ccccc1Cl (configuration not stated),·,–,·,·,·
Cc1nc(Nc2nc(CSc3nc4ccccc4[nH]3)cc(=O)[nH]2)nc2ccccc12,–,–,99.3,–,86.7
CCN(CCO)c1ncnc2c1sc1nc(CC(C)C)c3c(c12)CC(C)(C)OC3,–,–,106,–,92
COc1ccc2c(C)nc(Nc3nc(C)c(C)c(=O)[nH]3)nc2c1,–,–,99.1,–,106.2
CC1(C(=O)NS(=O)(=O)c2cccc(OC(F)F)c2)CCN1C(=O)Cc1ccsc1 (configuration not stated),·,–,·,·,·
Cc1nc(N2CCCCC2)[nH]c(=O)c1CN(C)N=O,·,–,·,·,·
CCN1/C(=C/c2ccc3cc(C)ccc3[n+]2C)Sc2ccc3sccc3c21,·,–,109.3,·,102.4
CC1(Oc2ccccc2)CCN(Cc2csc3ccccc23)C1 (configuration not stated),·,–,·,·,·
CC[C@H](C)[C@H](NC(=O)c1ccc(Cl)cc1)C(=O)OCC(=O)c1ccc2c(c1)NC(=O)CO2,–,–,104.6,–,–
Cc1ccc(NC(=O)C(C)Sc2nnc3n2CCCCC3)cc1S(=O)(=O)N1CCOCC1 (configuration not stated),·,–,·,·,·
CN1CCN(CC(=O)N2CCn3c4c(c5cc(C6CCCCC6)ccc53)CCCC42)CC1 (configuration not stated),–,–,·,–,131.9
Cc1ccc2[nH]c(=O)c3cc(C(=O)N(C)c4ccccc4C)sc3c2c1,–,–,101.2,–,–
CC1CCN(c2nc3ccc(C(=O)O)cc3s2)CC1,–,–,96.7,–,108.4
O=S(=O)(NCCS(=O)(=O)N1CCN(c2ccc(F)cc2)CC1)c1ccccc1,·,–,·,·,·
COc1ccc(-c2cc(C3CCN(Cc4cccc(C(F)(F)F)c4)CC3)[nH]n2)cc1,–,–,105.9,–,103.6
CCOc1cccc(/C=C2/NC(=O)N(CC(=O)Nc3cccc(C)c3)C2=O)c1O,–,–,104,–,–
Cc1ccc(OCCOc2ccc(Br)cc2/C=N\NC(N)=O)cc1,–,–,103.3,–,–
OC[C@H]1O[C@@H](c2nc3ccc(-c4nc(-c5cccs5)no4)cc3[nH]2)C[C@@H]1O,·,–,·,·,·
COc1ccc(CC2(CO)CCN(CC3=Cc4cc(Cl)ccc4OC3)CC2)cc1,–,–,102.1,–,105.4
COc1cc(/C=N/N(C)c2ccccc2)cc(Cl)c1O,–,–,97.3,–,–
NC(N)=N/N=C/c1ccc(OCc2ccc(Cl)cc2)cc1,–,–,107,–,–
O=C(Nc1cccc(-c2nc3cccnc3s2)c1)c1cccnc1Cl,–,–,–,–,·
CCOc1ccc(CN(C)C(=O)c2cc3ccccc3o2)cc1OC,–,–,·,–,·
